Experimental data from article PMC11249109 (Drug Design, Development and Therapy, 2024).
“And” between values parts separate entries of the source, which are not always exact repeats. Equal entries are not always repeated. Where two headings read alike, the source gives them in different places.

Key:
HIV-1 protease = settings: read-out: IC50, HIV-1 protease activity; cited from earlier work
prostaglandin E2 = settings: read-out: IC50, prostaglandin E2 inhibition; cited from earlier work
[1] = rats
[2] = Detection of panduratin A metabolites by QTOF LCMS in plasma, urine and feces; format: in vivo, Male Wistar rats; settings: rats
Procedure, shortened: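 Male Wistar rats (fasted 12 h) received 4.5 mg/kg test compound i.v. via the lateral tail vein in 50% DMSO. Plasma came from tail-vein blood spun at 5000 g, 10 min, 4°C. Urine and feces were collected in metabolic cages at 0–24 and 24–72 h. Samples were methanol-precipitated and run on QTOF LC-MS with a C18 column at 35 °C and a 0.1% formic acid water/acetonitrile gradient.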

SARS-CoV-2 = settings: read-out: IC50, anti-SARS-CoV-2 activity; Vero E6 cells; cited from earlier work
[3] = low solubility but high permeability; cited from earlier work
[4] = Percentage recovery of unchanged panduratin A in urine and feces; format: in vivo, Male Wistar rats; settings: rats
Procedure, shortened: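 Male Wistar rats (n=5/group, fasted 12 h) were dosed with 4.5 mg/kg i.v. (tail vein) or 45 mg/kg oral pure compound, both in 50% DMSO. Urine and feces were collected in metabolic cages at 0–24 and 24–72 h. Feces were bead-homogenised in methanol. Samples were precipitated with methanol containing glycyrrhizin as internal standard and quantified by negative-ESI triple-quadrupole LC-MS (calibration 0.98–1000 μg/L). Recovery is the amount excreted divided by the dose.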

Nitric oxide = settings: read-out: IC50, nitric oxide inhibition; cited from earlier work
[5] = 45 mg/kg as panduratin A p.o., IC50 from ref 7
[6] = intravenous administration, 0–72 h

## COc1cc(O)c(C(=O)[C@@H]2[C@H](CC=C(C)C)C(C)=CC[C@H]2c2ccccc2)c(O)c1 [Panduratin A]
HIV-1 protease
  IC50: 18.7 µM
Prostaglandin E2
  IC50: 19.5 nM
[1]; 4.5 mg/kg i.v.
  plasma concentration after 72 h: 500 µg/L
[1]; [5]
  Cmax of panduratin A relative to in vitro anti-SARS-CoV-2 IC50: approximately 15 fold
  minimum plasma concentration at 24 h relative to in vitro anti-SARS-CoV-2 IC50: approximately 10 fold
[1]; 45 mg/kg as panduratin A single p.o.
  plasma concentration after 72 h: 500 µg/L
[2]
  glucuronidation form of panduratin A: not detected
[2]; after i.v. 4.5 mg/kg
  metabolites in plasma or urine (QTOF LCMS): none of the metabolites of panduratin A were detected in plasma or urine
SARS-CoV-2
  IC50: 810 nM
[3]
  BCS class: BCS class II
[4]; [6]
  unchanged panduratin A excreted in urine: 2 % of the administered dose
  unchanged panduratin A excreted via feces: 25 % of the administered dose
[4]; single oral administration, 0–72 h
  unchanged panduratin A excreted in urine: ~1 % of the administered dose
[4]; summary over i.v. and oral groups
  unchanged panduratin A excreted in feces, over the experimental groups: 20–30 % of the administered dose and 22–60 % of the administered dose
Nitric oxide
  IC50: 175 nM
